The source of these data is publication PMC4696769 (Biochemistry, 2015).

Series [1] addresses T1, WT AKR1D1 (Homo sapiens, UniProt P51857). Nature of the series: Multiple turnover reactions, stopped-flow transient kinetics. The format is biochemical. Particulars: 10 mM potassium phosphate buffer, pH 7, 37 °C. The method, boiled down: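 Multiple-turnover reactions in stopped-flow. […] Both solutions in 10 mM KPi pH 7.0 with 4% acetonitrile at 37 °C. […] At least three traces averaged, fit to a linear or burst-plus-linear equation giving pseudo-first-order kburst and […] kss.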

The target of series [2] is T2, P133R AKR1D1 (Homo sapiens, UniProt P51857, P133R). Nature of the series: Multiple turnover reactions, stopped-flow transient kinetics. In kind it is biochemical. As to conditions: 10 mM potassium phosphate buffer, pH 7, 37 °C.
The target in series [3] is T1, WT AKR1D1. In words: Steroid binding, quenching of energy transfer band of E·NADPH complex.
Series [4] addresses T1, WT AKR1D1. In words: Cofactor binding, quenching of intrinsic protein fluorescence. Particulars: pH 7.0, 37 °C.
Series [5] concerns the target T2, P133R AKR1D1. The series is described as above. Particulars: pH 7.0, 37 °C.
Series [6] deals with T1, WT AKR1D1. Nature of the series: Ligand chase experiment of cofactor. Particulars: pH 7.0, 37 °C. The format is binding.
Series [7] concerns the target T2, P133R AKR1D1. In words: Ligand chase experiment of cofactor. The format is binding.
Series [8] has as its target T1, WT AKR1D1. In words: Steady-state kinetic analysis of steroid reduction. The format is biochemical. Particulars: for kcat: pH 7.0, 37 °C, 7.2 μM NADPH; for Ki: Ki (substrate inhibition; dissociation constant for substrate from the E-NADP+ complex).
The target in series [9] is T2, P133R AKR1D1. In words: Steroid binding, quenching of energy transfer band of E·NADPH complex.
The target in series [10] is T2, P133R AKR1D1. Nature of the series: Steady-state kinetic analysis of steroid reduction. Particulars: for kcat: P133R.
Substrate in series [11]: CC(C)CCC[C@@H](C)[C@H]1CC[C@H]2[C@@H]3[C@H](O)CC4=CC(=O)CC[C@]4(C)[C@H]3CC[C@]12C
Nature of the series: purified protein, by the assay type. As to conditions: other: P133R, pH 7.0, 37.0 °C.

Values joined by “and” are separate entries in the source; they are usually repeats but may differ in a detail not shown here. Equal values may be shown once.

T1 sequence (P51857 whole entry): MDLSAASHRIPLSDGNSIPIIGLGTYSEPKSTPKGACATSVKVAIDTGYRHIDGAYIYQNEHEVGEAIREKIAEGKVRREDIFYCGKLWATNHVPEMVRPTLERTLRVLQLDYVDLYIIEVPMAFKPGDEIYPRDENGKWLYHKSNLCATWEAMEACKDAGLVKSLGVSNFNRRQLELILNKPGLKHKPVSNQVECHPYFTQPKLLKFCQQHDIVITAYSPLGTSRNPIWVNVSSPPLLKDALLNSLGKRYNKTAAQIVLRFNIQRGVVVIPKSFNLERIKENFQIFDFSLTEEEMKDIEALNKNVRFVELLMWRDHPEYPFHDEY

With `C[C@]12CCC(=O)C=C1CC[C@@H]1[C@@H]2C(=O)C[C@@]2(C)[C@H]1CC[C@]2(O)C(=O)CO` [cortisone], the figures for the kss at WT AKR1D1 [1] and on P133R AKR1D1 [2] were 0.048 ± 0.001 s⁻¹ and 0.040 ± 0.001 s⁻¹, respectively. The “reduction in Kd versus 7α-hydroxycholest-4-en-3-one” value at WT AKR1D1 [3] (WT) is on record as 4 fold.
In general, Kd refers to the equilibrium constant for the complex coming apart. Take `NC(=O)c1ccc[n+]([C@@H]2O[C@H](COP(=O)([O-])OP(=O)(O)OC[C@H]3O[C@@H](n4cnc5c(N)ncnc54)[C@H](OP(=O)(O)O)[C@@H]3O)[C@@H](O)[C@H]2O)c1` [NADP^+]: the Kd at WT AKR1D1 [4] (10 mM KPi) worked out at 0.0043 ± 0.0006 µM; at WT AKR1D1 [4] (100 mM KPi), 0.237 ± 0.005 µM; at P133R AKR1D1 [5] (10 mM KPi), 0.08 ± 0.006 µM; at P133R AKR1D1 [5] (100 mM KPi), 27.1 ± 1.3 µM. Further, the “koff (rate of NADP+ release)” value at WT AKR1D1 [6] (10 mM KPi) is 0.164 ± 0.007 s⁻¹; at WT AKR1D1 [6] (100 mM KPi), 0.28 s⁻¹ and 0.276 ± 0.008 s⁻¹; on P133R AKR1D1 [7] (10 mM KPi) it was 8.9 ± 0.2 s⁻¹; on P133R AKR1D1 [7] (100 mM KPi, too fast for instrument (dead time ~1.8 ms)), greater than 50 s⁻¹.
For orientation: kcat means the number of substrate molecules converted per active site and unit of time at saturation. On to `CC(C)CCC[C@@H](C)[C@H]1CC[C@H]2[C@@H]3[C@H](O)CC4=CC(=O)CC[C@]4(C)[C@H]3CC[C@]12C` [7α-hydroxycholest-4-en-3-one], for which the kcat came to 0.017 ± 0.001 s⁻¹ at WT AKR1D1 [8] (10 mM KPi); 0.020 ± 0.002 s⁻¹ on WT AKR1D1 [8] (100 mM KPi); 0.0017 ± 0.0001 s⁻¹ at P133R AKR1D1 [10] (10 mM KPi); 0.0030 ± 0.0005 s⁻¹ at P133R AKR1D1 [10] (100 mM KPi, apparent value, enzyme not saturated with NADPH). Further, the values for the Ki at WT AKR1D1 [8] (10 mM KPi), on WT AKR1D1 [8] (100 mM KPi) and on P133R AKR1D1 [10] were 55 ± 14 µM, 46 ± 18 µM and 51 ± 27 µM, respectively. Besides, the results for the kss on WT AKR1D1 [1] and at P133R AKR1D1 [2] were 0.010 ± 0.002 s⁻¹ and 0.004 ± 0.001 s⁻¹, respectively. In addition, the Kd at WT AKR1D1 [3] is 2.2 ± 0.3 µM; on P133R AKR1D1 [9], 13.6 ± 1.9 µM. Moreover, the entries for the “kcat WT/P133R” value on P133R AKR1D1 [10] (10 mM KPi) and on P133R AKR1D1 [10] (100 mM KPi) were 10 and 6.7, respectively. Also, the “kcat/Km WT/P133R (fold decrease in catalytic efficiency)” value on P133R AKR1D1 [10] (100 mM KPi) was 13 and 13.3.
With `CC(C)(C)NC(=O)[C@H]1CC[C@H]2[C@@H]3CC[C@H]4NC(=O)C=C[C@]4(C)[C@H]3CC[C@]12C` [finasteride], the figures for the Kd on WT AKR1D1 [3] and on P133R AKR1D1 [9] were 3.7 ± 0.2 µM and 14.2 ± 1.3 µM, respectively.
`NC(=O)C1=CN([C@@H]2O[C@H](COP(=O)(O)OP(=O)(O)OC[C@H]3O[C@@H](n4cnc5c(N)ncnc54)[C@H](O)[C@@H]3O)[C@@H](O)[C@H]2O)C=CC1` [NADH]: the dissociation constant Kd was 24.8 ± 1.7 µM on WT AKR1D1 [4] (10 mM KPi), 34.8 ± 3.5 µM at WT AKR1D1 [4] (100 mM KPi), 28.4 ± 1.9 µM on P133R AKR1D1 [5] (10 mM KPi) and 34.5 ± 3.8 µM at P133R AKR1D1 [5] (100 mM KPi).

B1: P133R AKR1D1 (Homo sapiens; P133R) (protein)
chain: MDLSAASHRIPLSDGNSIPIIGLGTYSEPKSTPKGACATSVKVAIDTGYRHIDGAYIYQNEHEVGEAIREKIAEGKVRREDIFYCGKLWATNHVPEMVRPTLERTLRVLQLDYVDLYIIEVPMAFKPGDEIYRRDENGKWLYHKSNLCATWEAMEACKDAGLVKSLGVSNFNRRQLELILNKPGLKHKPVSNQVECHPYFTQPKLLKFCQQHDIVITAYSPLGTSRNPIWVNVSSPPLLKDALLNSLGKRYNKTAAQIVLRFNIQRGVVVIPKSFNLERIKENFQIFDFSLTEEEMKDIEALNKNVRFVELLMWRDHPEYPFHDEY
For the molecule B1, the Km in [11] (10 mM KPi) is recorded as 2.4 ± 0.7 (WT/P133R 0.42) μM; in series [11] (100 mM KPi, apparent value) it was 1.0 ± 0.4 (WT/P133R 0.5) μM.
